Compound activity deposited in PubChem BioAssay by The Scripps Research Institute Molecular Screening Center.
DAGLB inh: blocks human DAGLB lipase activity. Q8NCG7. HEK293T DAGLB membrane lysate, EnzChek fluorogenic substrate. inhibition, % at 5.17 µM. actives 0.059% (n = 340,000). AID 504411; in the data active = inhibition above about 34%
Target sequence (Q8NCG7 whole entry, looked up): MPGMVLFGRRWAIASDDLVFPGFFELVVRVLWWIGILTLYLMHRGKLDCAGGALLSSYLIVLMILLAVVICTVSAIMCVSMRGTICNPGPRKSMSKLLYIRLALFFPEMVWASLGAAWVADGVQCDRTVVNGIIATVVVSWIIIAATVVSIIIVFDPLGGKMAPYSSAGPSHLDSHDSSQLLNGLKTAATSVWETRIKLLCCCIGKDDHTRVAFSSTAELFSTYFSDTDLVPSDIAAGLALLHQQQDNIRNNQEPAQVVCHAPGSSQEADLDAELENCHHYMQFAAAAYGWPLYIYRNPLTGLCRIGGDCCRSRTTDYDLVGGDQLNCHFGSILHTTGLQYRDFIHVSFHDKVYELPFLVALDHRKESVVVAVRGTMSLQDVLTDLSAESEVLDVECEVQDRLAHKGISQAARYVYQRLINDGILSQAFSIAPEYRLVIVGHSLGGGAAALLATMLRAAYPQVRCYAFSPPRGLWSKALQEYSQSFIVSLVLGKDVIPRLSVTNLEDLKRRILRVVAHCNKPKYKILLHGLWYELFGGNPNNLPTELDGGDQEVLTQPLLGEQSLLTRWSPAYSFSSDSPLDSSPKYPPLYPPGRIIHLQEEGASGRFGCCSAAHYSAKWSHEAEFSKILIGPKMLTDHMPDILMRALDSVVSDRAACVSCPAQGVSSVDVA
mABHD4 FP: ABHD4 (mouse) inhibition, primary FP screen | Q8VD66 | purified mABHD4, FP-Rh probe fluorescence polarization | inhibition, % at 8.92 µM | actives 0.54% (n = 370,000);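 active = inhibition exceeding the mean over every tested compound plus 3 SD, cut at about 30% in these data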
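Test system: mABHD4 protein; Read-out basis: % inhibition; Incubation: 45 min + 60 min at 25 °C; Repeats: single replicate; Technique: fluorescence polarization with parallel and perpendicular emission, 525/598 nm; Compound: 8.92 µM, single dose; Benchmarks: full inhibition S159A mutant plus DMSO, zero as sample-well median.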
PRMT1 FP inh: inhibitors of human PRMT1; Q99873; recombinant PRMT1, activity-based probe fluorescence polarization; inhibition, % at 2.79 µM; actives 1.3% (n = 370,000); AID 652257;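 active = inhibition above about 21% made by adding two undisclosed values, limit read from the data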
LEDGF integ inh: blocks HIV-1 LEDGF/p75-dependent DNA integration. actives 0.64% (n = 370,000). TR-FRET IN-LEDGF/p75 DNA integration, Eu/Cy5. inhibition, % at 3.7 µM. AID 743269;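 active = inhibition above the screen-wide mean plus 3 SD, cut at about 13% in these data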;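 note: signal is the Cy5 over europium emission ratio at 671 and 618 nm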
HTRA1 inhibitor: inhibitors of human serine peptidase HTRA1 | recombinant HTRA1, FP-rhodamine activity-based probe, fluorescence polarization | inhibition, % at 5.96 µM | actives 0.5% (n = 340,000) | AID 504803; in the data active = inhibition above about 36%
rCAG RNA binder: r(CAG) repeat RNA binding; TO-PRO-1 dye displacement fluorescence; inhibition, % at 3 µM; actives 1.3% (n = 370,000);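 active = inhibition above the plate cutoff, the mean of all test compounds on that plate plus 3 SD, cut at about 35% in these data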;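 note: higher means more dye released from RNA so lower well fluorescence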
PRMT1 confirm: confirmation of human PRMT1 inhibitors; AID 687036; inhibition, % at 2.79 µM; actives 42% (n = 3,300); recombinant His-PRMT1, activity-based probe fluorescence polarization; shares compounds with PRMT1 FP inh;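 active = mean inhibition across replicates above the hit cutoff derived for the earlier primary screen, cut at about 22% in these data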
Each line names hits and unclear results; the compound was inactive in the other large screens (follow-up assays come after a bar, where shown). This is a sample that favours compounds with a hit; in the whole collection about 3.2% have one here.

Cc1cc(OCC(=O)N(C(C)C)C(C)C)ccc1Cl	none
Cc1ccc(S(=O)(=O)/N=C(/NC(=S)Nc2ccccc2)c2ccccc2)cc1	none
CCCCCCNC(=O)c1cc(-c2ccco2)nc2ccccc12	PRMT1 FP inh 42 | PRMT1 confirm inactive
CCOc1ccc(N2C(=O)CC(NC3CCN(C(=O)c4cccc(Cl)c4)CC3)C2=O)cc1 (configuration not stated)	PRMT1 FP inh 65.5 | PRMT1 confirm inactive
COc1ccccc1CCC(=O)Nc1nccs1	none
CCOc1ccc(N2C(=O)CC(NC3CCN(C(=O)c4cccs4)CC3)C2=O)cc1 (configuration not stated)	PRMT1 FP inh 88.7 | PRMT1 confirm inactive
COC(=O)c1ccc2nc(-c3ccco3)c(Cc3ccccc3C(F)(F)F)n2c1	PRMT1 FP inh 33.8 (no result: DAGLB inh, HTRA1 inhibitor) | PRMT1 confirm inactive
COc1ccc(CCN2C(=O)CC(NC34CC5CC(CC(C5)C3)C4)C2=O)cc1OC (configuration not stated)	PRMT1 FP inh 66.6 | PRMT1 confirm inactive
O=C(NCCN1CCOCC1)c1ccc2c(c1)N(Cc1ccccc1F)C(=O)c1ccccc1S2	none
COc1ccc2nc(NC(=O)Nc3ccccc3OC)sc2c1	none
CNC(=O)c1ccc(-c2ccccc2)s1	none
CN(Cc1ccccc1F)C(=O)C1C2C=CC3(CN(Cc4ccccc4)C(=O)C13)O2 (configuration not stated)	none (no result: DAGLB inh, HTRA1 inhibitor)
CCc1cccc(NC(=O)COC(=O)c2c(-c3ccccc3)noc2C)c1	none
Cc1ccc2nc(C)c(C(=O)N/N=C/c3cccs3)cc2c1	none
O=C(O)CCC(=O)Nc1sc2c(c1C(=O)Nc1ccccc1)CCCCC2	PRMT1 FP inh 38 | PRMT1 confirm inactive
CCn1ncc(CN2CCN(C(=O)Nc3ccccc3C(=O)OC)CC2)c1C	none
CCOC(=O)CCCCC(=O)c1[nH]c(=O)[nH]c1CSc1nc2ccccc2[nH]1	none
COC(=O)c1ccc2nc(-c3ccco3)c(Cc3ccccc3OC)n2c1	PRMT1 FP inh 44.2 (no result: DAGLB inh, HTRA1 inhibitor) | PRMT1 confirm 28.3
COC(=O)c1ccc(NC(=O)c2nc(S(=O)(=O)Cc3cccc(C)c3)ncc2Cl)cc1	PRMT1 FP inh 52 | PRMT1 confirm 38
Cc1nc(NCC2CCCO2)nc2c1C(=O)CC(C)(C)C2 (configuration not stated)	none
CC(C)(C)C(=O)NC(=S)Nc1ccc(S(=O)(=O)Nc2nccs2)cc1	none
Nc1nc(=O)c2ccccc2s1	PRMT1 FP inh 35.6 | PRMT1 confirm 25.3
O=C(NCc1ccncc1)c1cccc(S(=O)(=O)Nc2ccc(SC(F)F)cc2)c1	PRMT1 FP inh 63.9 | PRMT1 confirm 56.5
Cn1cnc([N+](=O)[O-])c1S(=O)(=O)c1ccc(Cl)cc1	PRMT1 FP inh 44 | PRMT1 confirm inactive
COc1cc(OC)cc(C(=O)NC(=S)NNC(=O)Cc2cccs2)c1	PRMT1 FP inh 28 | PRMT1 confirm inactive
CCCN=C1N(CC)C[C@@H]2[C@@H]3C(=O)N(Cc4ccccc4)C(=O)[C@@H]3[C@](Cc3ccccc3)(C(=O)OC)N12	none
CCCn1c(N)c(N2CCCCC2)c(=O)n(CC(=O)Nc2ccccc2C)c1=O	none
O=C1CC(N2CCC(Cc3ccccc3)CC2)C(=O)N1CCc1ccccc1 (configuration not stated)	PRMT1 FP inh 47.4 | PRMT1 confirm inactive
Cc1ccc(CNC(=O)c2ccc(NC(=O)CCS(=O)(=O)c3cccs3)cc2)cc1	PRMT1 FP inh 35 | PRMT1 confirm inactive
COc1ccc(-n2c(C)cc(/C=C3\SC(=S)NC3=O)c2C)cc1	none
O=C(CCS(=O)(=O)c1ccc(Cl)cc1)Nc1ccc(N2CCOCC2)cc1	none
CC(C)N1CCc2c(sc(NC(=O)C(F)(F)F)c2-c2nc3ccccc3s2)C1	PRMT1 FP inh 31 (no result: DAGLB inh, HTRA1 inhibitor, rCAG RNA binder) | PRMT1 confirm inactive
Nc1nc2ccc(C(=O)Nc3ccc(N4CCOCC4)cc3)cc2s1	none
CCOc1ccc(-n2c(N)c(C(=O)NCc3cccnc3)sc2=S)cc1	none
CCCN(CCC)c1cc(=O)nc2ccccn12	none (no result: DAGLB inh, HTRA1 inhibitor)
CC(=O)Nc1nc(=O)c2ccccc2s1	PRMT1 FP inh 44.5 | PRMT1 confirm 33.4
CCC(CC)c1nnc(NC(=O)COc2ccc3c(c2)OCO3)s1	PRMT1 FP inh 42 | PRMT1 confirm inactive
CSc1ccccc1NC(=O)CN(C)Cc1c(O)ccc2ccccc12	PRMT1 FP inh 38.8 | PRMT1 confirm 30.2
O=C(O)c1cc(-c2ccco2)nc2ccc(Br)cc12	PRMT1 FP inh 35 | PRMT1 confirm inactive
CCCOc1ccc(N2C(=O)CC(NCCNc3ccc([N+](=O)[O-])cn3)C2=O)cc1 (configuration not stated)	PRMT1 FP inh 32.2 | PRMT1 confirm inactive
CN=C(c1ccco1)n1c(=S)nc(-c2ccco2)n(C)c1=S	PRMT1 FP inh 30.3 | PRMT1 confirm 22.9
CCOC(=O)/C(=C\C=C1/Sc2cc(OCC)c(OCC)cc2N1CC)C(C)=O	none
O=C(O)CC/C(=C\c1ccccc1[N+](=O)[O-])c1nc2ccccc2s1	none
COc1ccc2ccccc2c1/C=N\NC(=O)c1cccnc1	none (no result: DAGLB inh, HTRA1 inhibitor)
O=C(Nc1ccc(S(=O)(=O)NC2=NCCCCC2)cc1)c1cccs1	PRMT1 FP inh 70 | PRMT1 confirm inactive
O=C(COc1ccccc1F)OCC(=O)c1ccc([N+](=O)[O-])cc1	PRMT1 FP inh 46 | PRMT1 confirm 34
CC(CSc1n[nH]c(=S)s1)c1ccccc1 (configuration not stated)	PRMT1 FP inh 41 | PRMT1 confirm 74
CC(=O)Nc1ccc(S(=O)(=O)Nc2nc(CN3CCOCC3)nc3sc4c(c23)CCCC4)cc1	none
O=C1C=C(NNC(=O)c2cccnc2)CC(c2ccco2)C1 (configuration not stated)	PRMT1 FP inh 42 | PRMT1 confirm inactive
CSc1ccc(NC(=O)CSc2nc3[nH]c(=O)cc(O)c3s2)cc1	PRMT1 FP inh 48.1, rCAG RNA binder 56.1 | PRMT1 confirm inactive
NC(=O)C1Cc2ccccc2CN1C(=O)c1cccc(Oc2ccccc2)c1 (configuration not stated)	PRMT1 FP inh 106 | PRMT1 confirm inactive
